Measurements reported in ChEMBL document CHEMBL1165943, “Design and synthesis of new anticancer pyrimidines with multiple-kinase inhibitory effect” (Bioorg Med Chem, 2010).

Experiments:
OVCAR-5 = assay: Growth inhibition of human OVCAR5 cells after 48 hrs by sulforhodamine B assay; type: functional, cell-based; conditions: OVCAR-5, 48 h; for CC50: read-out: LC50 (the source's name)
In short: (§1)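 Cells grown in RPMI 1640 with 5% FBS and 2 mM L-glutamine, seeded at 5,000–40,000 cells/well according to doubling time. After 24 h, time-zero plates are TCA-fixed. Five concentrations (10-fold or ½log dilutions, DMSO stocks) are applied for 48 h at 37 °C, 5% CO₂. Cells are TCA-fixed, SRB-stained and read at 515 nm. IC₅₀ is taken from [(Ti−Tz)/(C−Tz)]×100 = 50.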

BT-549 [1] = assay: Growth inhibition of human BT549 cells after 48 hrs by sulforhodamine B assay; type: functional, cell-based; conditions: BT-549, 48 h; for CC50: read-out: LC50 (the source's name)
In short: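 Five-dose SRB assay. Cells in RPMI 1640 with 5% FBS and 2 mM L-glutamine were seeded at 5,000–40,000 cells/well, with a TCA-fixed time-zero plate (Tz) taken at 24 h. Compound stocks were in DMSO, serially diluted 10-fold or ½-log to five concentrations, and incubated 48 h at 37 °C. Plates were stained with SRB and read at 515 nm. IC₅₀ was taken where [(Ti−Tz)/(C−Tz)]×100 = 50.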

NCI-H460 = assay: Cytotoxicity against human NCI-H460 cells assessed as cell growth at 0.001 uM after 48 hrs by sulforhodamine B assay; type: functional; conditions: NCI-H460, 48 h, read-out: Activity
COLO 205 = assay: Cytotoxicity against human COLO205 cells assessed as cell growth at 0.001 uM after 48 hrs by sulforhodamine B assay; type: functional; conditions: COLO 205, 48 h, read-out: Activity
In short: (§2)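 Cells grown in RPMI 1640 with 5% FBS and 2 mM L-glutamine, seeded at 5,000–40,000 cells/well by doubling time. Time-zero plates TCA-fixed after 24 h. Five concentrations (10-fold or half-log dilutions from DMSO stock) added; 48 h at 37 °C, 5% CO2. Cold TCA fixation (final 10%, 60 min, 4 °C), 0.4% SRB stain, dye solubilized in 10 mM trizma base, A515.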

HT-29 = assay: Cytotoxicity against human HT-29 cells assessed as cell growth at 0.001 uM after 48 hrs by sulforhodamine B assay; type: functional; conditions: HT-29, 48 h, read-out: Activity
KM12 = assay: Cytotoxicity against human KM12 cells assessed as cell growth at 0.001 uM after 48 hrs by sulforhodamine B assay; type: functional; conditions: KM12, 48 h, read-out: Activity
SNB-19 = assay: Cytotoxicity against human SNB19 cells assessed as cell growth at 0.001 uM after 48 hrs by sulforhodamine B assay; type: functional; conditions: SNB-19, 48 h, read-out: Activity
786-0 = assay: Cytotoxicity against human 786-0 cells assessed as cell growth at 0.001 uM after 48 hrs by sulforhodamine B assay; type: functional; conditions: 786-0, 48 h, read-out: Activity; in short: as §2
ACHN [2] = assay: Cytotoxicity against human ACHN cells assessed as cell growth at 0.001 uM after 48 hrs by sulforhodamine B assay; type: functional; conditions: read-out: Activity; in short: as §2
CAKI-1 = assay: Cytotoxicity against human Caki1 cells assessed as cell growth at 0.001 uM after 48 hrs by sulforhodamine B assay; type: functional; conditions: CAKI-1, 48 h, read-out: Activity; in short: as §2
U-251 = assay: Cytotoxicity against human U251 cells assessed as cell growth at 100 nM after 48 hrs by sulforhodamine B assay; type: functional; conditions: U-251, 48 h, read-out: Activity
SK-OV-3 = assay: Cytotoxicity against human SKOV3 cells assessed as cell growth at 100 nM after 48 hrs by sulforhodamine B assay; type: functional; conditions: SK-OV-3, 48 h, read-out: Activity
SF-268 = assay: Cytotoxicity against human SF268 cells assessed as cell growth at 10 uM after 48 hrs by sulforhodamine B assay; type: functional; conditions: SF-268, 48 h, read-out: Activity
SF-539 = assay: Cytotoxicity against human SF539 cells assessed as cell growth at 10 uM after 48 hrs by sulforhodamine B assay; type: functional; conditions: SF-539, 48 h, read-out: Activity
SNB-75 = assay: Cytotoxicity against human SNB75 cells assessed as cell growth at 10 uM after 48 hrs by sulforhodamine B assay; type: functional; conditions: SNB-75, 48 h, read-out: Activity
OVCAR-4 = assay: Cytotoxicity against human OVCAR4 cells assessed as cell growth at 10 uM after 48 hrs by sulforhodamine B assay; type: functional; conditions: OVCAR-4, 48 h, read-out: Activity
MDA-MB-231 = assay: Cytotoxicity against human MDA-MB-231 cells assessed as cell growth at 100 nM after 48 hrs by sulforhodamine B assay; type: functional; conditions: MDA-MB-231, 48 h, read-out: Activity
NCI-H23 = assay: Cytotoxicity against human NCI-H23 cells assessed as cell growth at 1 uM after 48 hrs by sulforhodamine B assay; type: functional; conditions: NCI-H23, 48 h, read-out: Activity
NCI-H522 [3] = assay: Cytotoxicity against human NCI-H522 cells assessed as cell growth at 1 uM after 48 hrs by sulforhodamine B assay; type: functional; conditions: NCI-H522, 48 h, read-out: Activity
IGROV-1 = assay: Cytotoxicity against human IGROV1 cells assessed as cell growth at 0.01 uM after 48 hrs by sulforhodamine B assay; type: functional; conditions: IGROV-1, 48 h, read-out: Activity
SK-MEL-5 = assay: Cytotoxicity against human SK-MEL-5 cells assessed as cell growth at 1 uM after 48 hrs by sulforhodamine B assay; type: functional; conditions: SK-MEL-5, 48 h, read-out: Activity
NCI/ADR-RES = assay: Cytotoxicity against human NCI/ADR-RES cells assessed as cell growth at 1 uM after 48 hrs by sulforhodamine B assay; type: functional; conditions: read-out: Activity
ACHN [4] = assay: Cytotoxicity against human ACHN cells assessed as cell growth at 1 uM after 48 hrs by sulforhodamine B assay; type: functional; conditions: read-out: Activity; in short: as §2
BT-549 [5] = assay: Cytotoxicity against human BT549 cells assessed as cell growth at 1 uM after 48 hrs by sulforhodamine B assay; type: functional; conditions: BT-549, 48 h, read-out: Activity; in short: as §2
T47D = assay: Cytotoxicity against human T47D cells assessed as cell growth at 1 uM after 48 hrs by sulforhodamine B assay; type: functional; conditions: read-out: Activity
NCI-H322M = assay: Cytotoxicity against human NCI-H322M cells assessed as cell growth at 10 uM after 48 hrs by sulforhodamine B assay; type: functional; conditions: read-out: Activity
NCI-H522 [6] = assay: Growth inhibition of human NCI-H522 cells after 48 hrs by sulforhodamine B assay; type: functional, cell-based; conditions: NCI-H522, 48 h; for CC50: read-out: LC50 (the source's name); in short: as §1
SW-620 = assay: Growth inhibition of human SW620 cells after 48 hrs by sulforhodamine B assay; type: functional, cell-based; conditions: SW-620, 48 h; for CC50: read-out: LC50 (the source's name); in short: as §1
SK-MEL-2 = assay: Growth inhibition of human SK-MEL-2 cells after 48 hrs by sulforhodamine B assay; type: functional, cell-based; conditions: SK-MEL-2, 48 h; for CC50: read-out: LC50 (the source's name); in short: as §1

## CC(=O)c1ccccc1-c1ccc(-c2ccnc(NC(=O)Nc3cc(N4CCOCC4)cc(C(F)(F)F)c3)n2)cn1
OVCAR-5
  GI50: > 100 µM
  IC50: > 100 µM
  TGI: > 100 µM
  CC50: > 100 µM
BT-549 [1]
  TGI: > 100 µM
  CC50: > 100 µM
NCI-H460
  growth at 0.001 µM: 109%
COLO 205
  growth at 0.001 µM: 109%
HT-29
  growth at 0.001 µM: 103%
KM12
  growth at 0.001 µM: 103%
SNB-19
  growth at 0.001 µM: 98%
786-0
  growth at 0.001 µM: 103%
ACHN [2]
  growth at 0.001 µM: 97%
CAKI-1
  growth at 0.001 µM: 97%
U-251
  growth at 0.1 µM: 93%
SK-OV-3
  growth at 0.1 µM: 118%
SF-268
  growth at 10 µM: 44%
SF-539
  growth at 10 µM: 56%
SNB-75
  growth at 10 µM: -45%
OVCAR-4
  growth at 10 µM: 91%
MDA-MB-231
  growth at 0.1 µM: 84%
NCI-H23
  growth at 1 µM: 52%
NCI-H522 [3]
  growth at 1 µM: 90%
IGROV-1
  growth at 0.01 µM: 96%
SK-MEL-5
  growth at 1 µM: 33%
NCI/ADR-RES
  growth at 1 µM: 50%
ACHN [4]
  growth at 1 µM: 42%
BT-549 [5]
  growth at 1 µM: 21%
T47D
  growth at 1 µM: 60%
NCI-H322M
  growth at 10 µM: 80%
NCI-H522 [6]
  GI50: > 100 µM
  IC50: 63.2 µM
  TGI: > 100 µM
  CC50: > 100 µM
SW-620
  GI50: > 100 µM
  IC50: > 100 µM
  TGI: > 100 µM
  CC50: > 100 µM
SK-MEL-2
  GI50: > 100 µM
  IC50: 15.9 µM
  TGI: 75.5 µM
  CC50: > 100 µM

## CC(=O)Nc1cccc(-c2ccc(-c3ccnc(NC(=O)Nc4cc(C(F)(F)F)cc(C(F)(F)F)c4)n3)cn2)c1.Cl
OVCAR-5
  GI50: 11.8 µM
  IC50: 11.8 µM
  TGI: 24.5 µM
  CC50: 50.8 µM
BT-549 [1]
  GI50: 7.07 µM
  IC50: 7.07 µM
  TGI: 20.4 µM
  CC50: 46.3 µM
NCI-H460
  growth at 0.001 µM: 95%
COLO 205
  growth at 0.001 µM: 103%
HT-29
  growth at 0.001 µM: 106%
KM12
  growth at 0.001 µM: 99%
SNB-19
  growth at 0.001 µM: 95%
786-0
  growth at 0.001 µM: 96%
ACHN [2]
  growth at 0.001 µM: 101%
CAKI-1
  growth at 0.001 µM: 108%
U-251
  growth at 0.1 µM: 85%
SK-OV-3
  growth at 0.1 µM: 94%
SF-268
  growth at 10 µM: -50%
SF-539
  growth at 10 µM: -98%
SNB-75
  growth at 10 µM: -57%
OVCAR-4
  growth at 10 µM: -87%
MDA-MB-231
  growth at 0.1 µM: 77%
NCI-H23
  growth at 1 µM: -16%
NCI-H522 [3]
  growth at 1 µM: -22%
IGROV-1
  growth at 0.01 µM: 95%
SK-MEL-5
  growth at 1 µM: 100%
NCI/ADR-RES
  growth at 1 µM: 17%
ACHN [4]
  growth at 1 µM: 20%
BT-549 [5]
  growth at 1 µM: 43%
T47D
  growth at 1 µM: -3%
NCI-H322M
  growth at 10 µM: -62%
NCI-H522 [6]
  GI50: 1.71 µM
  IC50: 1.71 µM
  TGI: 5.85 µM
  CC50: 35.3 µM
SW-620
  GI50: 2.3 µM
  IC50: 2.3 µM
  TGI: 5.59 µM
  CC50: > 100 µM
SK-MEL-2
  GI50: 5.65 µM
  IC50: 5.65 µM
  TGI: 19.8 µM
  CC50: 52.4 µM
